How the values were obtained:
[1] = Permeability across apical to basolateral side in human Caco-2 cells assessed as transepithelial electrical resistance at 10 uM incubated for 2 hrs LC-MS/MS analysis; format: ADME, cell-based; details: caco-2, 2 h
Summary of the method: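 Caco-2 monolayers, apical to basolateral direction. Plates preincubated 30 min at 37 °C, then exposed to 10 µM compound for 2 h at 37 °C without shaking. Donor and receiver samples were quenched, centrifuged and measured by LC/MS/MS, in duplicate. Papp calculated from receiver concentration, area and time. Monolayer integrity checked by TEER and by Lucifer yellow leakage (30 min, 37 °C, ex 485/em 530 nm).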

[2] = biological target: T1, Cytochrome P450 1A2 (Homo sapiens, UniProt P05177); test: Inhibition of CYP1A2 in human liver microsomes using phenacetin as substrate incubated for 5 mins followed by NADPH addition and measured after 20 mins by LC-MS/MS analysis; format: ADME
T1 sequence (P05177 whole entry): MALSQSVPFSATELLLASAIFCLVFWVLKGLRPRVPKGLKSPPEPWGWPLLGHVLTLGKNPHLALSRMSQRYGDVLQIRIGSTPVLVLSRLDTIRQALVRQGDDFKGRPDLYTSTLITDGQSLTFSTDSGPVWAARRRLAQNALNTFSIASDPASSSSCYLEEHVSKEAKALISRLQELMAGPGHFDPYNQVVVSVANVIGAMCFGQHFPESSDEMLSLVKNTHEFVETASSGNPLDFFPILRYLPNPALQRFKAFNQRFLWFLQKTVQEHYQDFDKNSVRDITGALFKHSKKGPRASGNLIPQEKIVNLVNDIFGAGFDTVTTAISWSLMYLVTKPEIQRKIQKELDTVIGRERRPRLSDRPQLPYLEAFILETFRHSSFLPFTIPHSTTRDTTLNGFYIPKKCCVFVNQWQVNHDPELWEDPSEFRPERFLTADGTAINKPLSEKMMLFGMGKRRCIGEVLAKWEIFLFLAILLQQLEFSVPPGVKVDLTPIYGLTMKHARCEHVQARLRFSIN
Summary of the method: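 Human liver microsomes at 0.2 mg/mL mixed with probe substrates, preincubated 5 min at 37 °C. Reaction started with NADPH and run 20 min at 37 °C in a shaking bath. Quenched, held at -20 °C for 1 h, centrifuged, and the supernatant analysed by LC/MS/MS. Assay validated with specific inhibitors for each isoform.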

[3] = biological target: Cytochrome P450 2C9 (Homo sapiens, UniProt P11712); test: Inhibition of CYP2C9 in human liver microsomes using diclofenac as substrate incubated for 5 mins followed by NADPH addition and measured after 20 mins by LC-MS/MS analysis; format: ADME
Sequence of Cytochrome P450 2C9 (P11712 whole entry): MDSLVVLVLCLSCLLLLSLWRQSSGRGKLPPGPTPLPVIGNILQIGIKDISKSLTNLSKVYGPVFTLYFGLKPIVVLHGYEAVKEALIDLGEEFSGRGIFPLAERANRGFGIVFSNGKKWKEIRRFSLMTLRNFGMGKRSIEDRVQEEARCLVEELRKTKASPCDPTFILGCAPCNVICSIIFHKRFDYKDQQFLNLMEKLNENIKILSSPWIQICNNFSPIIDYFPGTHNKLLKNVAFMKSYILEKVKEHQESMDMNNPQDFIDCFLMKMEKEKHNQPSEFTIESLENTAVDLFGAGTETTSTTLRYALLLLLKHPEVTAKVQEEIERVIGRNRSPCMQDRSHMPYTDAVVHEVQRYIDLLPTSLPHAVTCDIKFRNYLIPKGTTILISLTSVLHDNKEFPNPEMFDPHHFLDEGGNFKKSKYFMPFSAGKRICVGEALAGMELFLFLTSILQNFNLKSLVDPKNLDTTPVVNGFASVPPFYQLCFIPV

[4] = Toxicity in BALB/c mouse assessed as effect on behavioral change at 50 to 100 mg/kg, ig administered for 14 days; format: organism-based; details: in vivo, po, 336 h, dose 50-100 mg/kg, time 14 day
Summary of the method: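 BALB/c mice, 10 per group, gavaged daily for 14 days at 50 or 100 mg/kg; blank control group included. Hair, behaviour and neurological signs (fremitus, convulsion, spasm, gait disturbance) were observed. At day 14, mice were weighed and given routine blood tests and serum biochemistry (ALT, AST, urea, creatinine; n = 10). Liver and kidney were examined on paraffin-embedded histology sections.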

[5] = Toxicity in BALB/c mouse assessed as necrosis in renal tubular epithelial cells at 50 to 100 mg/kg, ig administered for 14 days; format: organism-based; details: in vivo, po, 336 h, dose 50-100 mg/kg, time 14 day
Summary of the method: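 BALB/c mice, 10 per group: untreated blank group plus low (50 mg/kg) and high (100 mg/kg) dose groups, intragastric once daily for 14 days. Hair, behaviour and neurological signs monitored throughout. At day 14 mice were weighed and dissected. Kidney and liver tissue was fixed in 3 mm pieces, dehydrated through graded alcohol, cleared in xylene, embedded in paraffin, sectioned and examined histopathologically.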

[6] = in vitro; details: human, liver microsomes

## COc1ccc2cc(C(=O)NCCN(C)C)oc2c1.CS(=O)(=O)O
[1]
  Activity: 341 Ω·cm²
[2]
  IC50: > 10 µM
[3]
  IC50: > 10 µM
[4]
  Activity: Non-Toxic
[5]
  Activity: Toxic
[6]
  microsomal CLint at 0.5 h, 100 µM: 6.73 µL/min/mg

— ChEMBL document CHEMBL4765342, “Substituted benzothiophene and benzofuran derivatives as a novel class of bone morphogenetic Protein-2 upregulators: Synthesis, anti-osteoporosis efficacies in ovariectomized rats and a zebrafish model, and ADME properties” (Eur J Med Chem, 2020)
